What was measured:
[1] = test system: HCT-116; experiment: Cytotoxicity against human HCT116 cells by SRB assay; assay type: functional, cell-based
Method in brief: (§1)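 Cytotoxicity measured in human cancer cell lines (colon HCT116, lung A549, stomach SNU638, breast T47D, prostate PC-3, leukemia K562) by sulforhodamine B protein staining.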

[2] = test system: A549; experiment: Cytotoxicity against human A549 cells by SRB assay; assay type: functional, cell-based; method in brief: as §1
[3] = Cytotoxicity against human SNU638 cells by SRB assay; assay type: functional, cell-based; conditions: SNU-638; method in brief: as §1
[4] = test system: T47D; experiment: Cytotoxicity against human T47D cells by SRB assay; assay type: functional, cell-based; method in brief: as §1
[5] = test system: PC-3; experiment: Cytotoxicity against human PC3 cells by SRB assay; assay type: functional, cell-based; method in brief: as §1
[6] = test system: K562; experiment: Cytotoxicity against human K562 cells by SRB assay; assay type: functional, cell-based; method in brief: as §1
[7] = test system: PC-3; experiment: Drug metabolism in human PC3 cells assessed as formation of mono, di, or triphosphate at 50 uM after 24 hrs by HPLC-MS analysis; assay type: ADME, cell-based; conditions: pc-3, 24 h
Method in brief: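 PC-3 cells seeded at 5×10^5 per 100 mm dish, grown 24 h, then exposed to 50 µM compound for 24 h. Cells washed with DPBS and extracted in methanol/chloroform with three liquid N₂ freeze–sonication cycles. Water/chloroform phase split at 22,000 g, 4 °C. Dried upper layer analysed by HILIC (ZIC-pHILIC, 10 mM ammonium carbonate/acetonitrile gradient, 35 °C) with ESI ion-trap MS.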

Compound | IC50 [1] [µM] | IC50 [2] [µM] | IC50 [3] [µM] | IC50 [4] [µM] | IC50 [5] [µM] | IC50 [6] [µM] | Drug metabolism [7]
[N-]=[N+]=N[C@@H]1C(n2ccc(=O)[nH]c2=O)[Se][C@H](CO)[C@H]1O (stereo partly drawn) | > 100 | > 100 | > 100 | > 100 | > 100 | > 100 | –
[N-]=[N+]=N[C@@H]1C(n2cc(Cl)c(=O)[nH]c2=O)[Se][C@H](CO)[C@H]1O (stereo partly drawn) | > 100 | > 100 | > 100 | > 100 | > 100 | > 100 | –
[N-]=[N+]=N[C@@H]1C(n2cc(I)c(=O)[nH]c2=O)[Se][C@H](CO)[C@H]1O (stereo partly drawn) | > 100 | > 100 | > 100 | > 100 | > 100 | > 100 | –
Cc1cn(C2[Se][C@H](CO)[C@@H](O)[C@@H]2F)c(=O)[nH]c1=O (stereo partly drawn) | 85.2 | 76.4 | 77.2 | 65.3 | 88 | 76.3 | –
O=c1[nH]c(=O)n(C2[Se][C@H](CO)[C@@H](O)[C@@H]2F)cc1F (stereo partly drawn) | 40.1 | 54.2 | 50.1 | 51.1 | 43.1 | 78.5 | –
O=c1[nH]c(=O)n(C2[Se][C@H](CO)[C@@H](O)[C@@H]2F)cc1Br (stereo partly drawn) | > 100 | > 100 | > 100 | > 100 | > 100 | > 100 | –
O=c1[nH]c(=O)n(C2[Se][C@H](CO)[C@@H](O)[C@@H]2F)cc1I (stereo partly drawn) | > 100 | > 100 | > 100 | > 100 | > 100 | > 100 | –
O=c1ccn(C2[Se][C@H](CO)[C@@H](O)[C@@H]2O)c(=O)[nH]1 (stereo partly drawn) | > 100 | > 100 | > 100 | > 100 | > 100 | > 100 | –
Cc1cn(C2[Se][C@H](CO)[C@@H](O)[C@@H]2O)c(=O)[nH]c1=O (stereo partly drawn) | > 100 | > 100 | > 100 | > 100 | > 100 | > 100 | –
O=c1[nH]c(=O)n(C2[Se][C@H](CO)[C@@H](O)[C@@H]2O)cc1F (stereo partly drawn) | 56.8 | 55.2 | 60.1 | 67.4 | 66.3 | > 100 | –
O=c1[nH]c(=O)n(C2[Se][C@H](CO)[C@@H](O)[C@@H]2O)cc1Cl (stereo partly drawn) | > 100 | > 100 | > 100 | > 100 | > 100 | > 100 | –
O=c1[nH]c(=O)n(C2[Se][C@H](CO)[C@@H](O)[C@@H]2O)cc1Br (stereo partly drawn) | > 100 | > 100 | > 100 | > 100 | > 100 | > 100 | –
O=c1[nH]c(=O)n(C2[Se][C@H](CO)[C@@H](O)[C@@H]2O)cc1I (stereo partly drawn) | > 100 | > 100 | > 100 | > 100 | > 100 | > 100 | –
Nc1ccn(C2[Se][C@H](CO)[C@@H](O)[C@@H]2F)c(=O)n1 (stereo partly drawn) | 1.1 | 0.47 | 0.14 | 0.79 | 0.58 | 0.63 | metabolite_notdetected
Nc1ccn(C2[Se][C@H](CO)[C@@H](O)[C@@H]2O)c(=O)n1 (stereo partly drawn) | 7.13 | 8.83 | 4.72 | 8.91 | 4.54 | 86.6 | –
Cc1cn(C2[Se][C@H](CO)[C@@H](O)[C@@H]2N=[N+]=[N-])c(=O)[nH]c1=O (single isomer, unassigned; (+)) | > 100 | > 100 | > 100 | > 100 | > 100 | > 100 | –
[N-]=[N+]=N[C@@H]1C(n2cc(F)c(=O)[nH]c2=O)[Se][C@H](CO)[C@H]1O (single isomer, unassigned; (+)) | > 100 | > 100 | > 100 | > 100 | > 100 | > 100 | –
O=c1[nH]c(=O)n(C2[Se][C@H](CO)[C@@H](O)[C@@H]2F)cc1Cl (single isomer, unassigned; (+)) | 80.2 | 82.1 | 76.3 | 77.1 | > 100 | > 100 | –
[N-]=[N+]=N[C@@H]1C(n2ccc(N)nc2=O)[Se][C@H](CO)[C@H]1O (single isomer, unassigned; (+)) | 78.3 | 80.1 | 85.2 | 78.4 | 75.1 | 62.3 | –
[N-]=[N+]=N[C@@H]1C(n2cc(Br)c(=O)[nH]c2=O)[Se][C@H](CO)[C@H]1O (single isomer, unassigned; (-)) | > 100 | > 100 | > 100 | > 100 | > 100 | > 100 | –
O=c1ccn(C2[Se][C@H](CO)[C@@H](O)[C@@H]2F)c(=O)[nH]1 (single isomer, unassigned; (-)) | > 100 | > 100 | > 100 | > 100 | > 100 | > 100 | –
Nc1ccn([C@@H]2O[C@H](CO)[C@@H](O)[C@@H]2O)c(=O)n1 [CYTARABINE] | – | – | 0.15 | – | – | – | –

From ChEMBL document CHEMBL3297674, “Structure-activity relationships of 2'-modified-4'-selenoarabinofuranosyl-pyrimidines as anticancer agents” (Eur J Med Chem, 2014)
